The source made the active and inactive calls.
Experiments:
Rattus norvegicus [1] = species: Rattus norvegicus; experiment: Inhibition of GABA uptake at 1 uM concentration.; format: functional
[2] = target: D(1A) dopamine receptor (Rattus norvegicus) (UniProt P18901); experiment: Binding affinity towards Dopamine receptor D1 at 1.0 uM concentration
Method in brief: (§1)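 Rat brain crude synaptic membranes in 20 mM NaHEPES pH 7.5. Ligands: α1 cortex […] 0.4 nM, nonspecific with (-)-NE 100 μM, 30 min at 25 °C. […] D2 striatum [3H]spiperone 0.05 nM with (+)-butaclamol 1 μM, 45 min at 37 °C. S1 cortex [3H]5-HT 1 nM plus glutathione and MgCl2, with 5-HT 10 μM, 20 min at 37 °C. […] Samples filtered on GF/B and counted.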

[3] = target: D(2) dopamine receptor (Rattus norvegicus) (UniProt P61169); experiment: Binding affinity towards dopamine receptor D2 at 1.0 uM concentration; method in brief: as §1
Sequence of D(2) dopamine receptor (Rattus norvegicus) (P61169 whole entry): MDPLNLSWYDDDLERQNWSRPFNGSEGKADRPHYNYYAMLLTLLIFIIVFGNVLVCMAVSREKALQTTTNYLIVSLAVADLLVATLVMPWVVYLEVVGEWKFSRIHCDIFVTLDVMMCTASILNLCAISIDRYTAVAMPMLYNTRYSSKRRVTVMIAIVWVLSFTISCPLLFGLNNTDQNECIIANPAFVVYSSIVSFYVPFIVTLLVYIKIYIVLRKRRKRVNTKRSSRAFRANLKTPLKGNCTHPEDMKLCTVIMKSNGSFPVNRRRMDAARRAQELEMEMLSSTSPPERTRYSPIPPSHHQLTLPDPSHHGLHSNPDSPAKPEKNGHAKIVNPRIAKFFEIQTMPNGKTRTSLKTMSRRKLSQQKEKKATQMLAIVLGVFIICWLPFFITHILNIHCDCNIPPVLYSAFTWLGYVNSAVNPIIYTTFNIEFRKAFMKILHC

Mus musculus [4] = species: Mus musculus; experiment: Gross behavioral effects ascertained in mice; W indicates weak stimulant or depressant activity of little significance.; format: functional, organism-based
Method in brief: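 Male Swiss Webster mice, 18–24 g, three per dose, given ip doses of 1, 3, 10, 30, 100 and 300 mg/kg. Observed for gross behavior and held for 4 days. Scored as weak (W), stimulant (S), depressant (D) or convulsant (C).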

Rattus norvegicus [5] = experiment: Ability to inhibit the uptake of tritiated norepinephrine (NE) 0.1 mg/kg concentration; format: functional
Mus musculus [6] = species: Mus musculus; experiment: Antagonism of tetrabenazine (TBZ)-induced depression in mice measured for ptosis; format: functional
Method in brief: (§2)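 Nonfasted male Swiss Webster mice, 18–24 g, ten per dose level and in saline controls. Test compound given ip 30 min before tetrabenazine 32 mg/kg ip; dose expressed as free base. Motor activity and ptosis scored. Control response ≤90% corrected by Abbott's formula.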

Rattus norvegicus [7] = experiment: Ability to inhibit the uptake of tritiated serotonin(5-HT) 0.1 mg/kg concentration; format: functional
Mus musculus [8] = species: Mus musculus; experiment: Antagonism of tetrabenazine (TBZ)-induced depression measured in mice by motor activity; format: functional; method in brief: as §2
[9] = target: Sodium-dependent dopamine transporter (Rattus norvegicus, UniProt P23977); experiment: Inhibition of the uptake of tritiated dopamine (DA) in rat synaptosomes; format: subcellular, Brain
Sequence of Sodium-dependent dopamine transporter (P23977 whole entry): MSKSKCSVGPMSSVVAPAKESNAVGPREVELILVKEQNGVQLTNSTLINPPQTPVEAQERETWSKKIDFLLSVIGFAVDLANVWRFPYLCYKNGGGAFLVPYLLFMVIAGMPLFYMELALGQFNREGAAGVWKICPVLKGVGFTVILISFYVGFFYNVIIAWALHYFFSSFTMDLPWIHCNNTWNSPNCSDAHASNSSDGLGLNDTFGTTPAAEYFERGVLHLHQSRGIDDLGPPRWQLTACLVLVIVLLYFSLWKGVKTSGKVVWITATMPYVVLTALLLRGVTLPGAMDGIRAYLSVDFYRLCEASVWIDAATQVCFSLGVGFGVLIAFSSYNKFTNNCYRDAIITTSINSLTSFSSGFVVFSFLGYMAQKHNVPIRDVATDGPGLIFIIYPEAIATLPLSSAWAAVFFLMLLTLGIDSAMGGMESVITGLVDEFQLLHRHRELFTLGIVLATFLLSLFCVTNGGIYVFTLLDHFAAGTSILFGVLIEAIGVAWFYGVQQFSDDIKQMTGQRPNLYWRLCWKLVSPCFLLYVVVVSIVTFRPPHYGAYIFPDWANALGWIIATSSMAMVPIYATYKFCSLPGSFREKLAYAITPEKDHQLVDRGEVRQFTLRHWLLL

Mus musculus [10] = experiment: (§3) Ability to antagonise intraperitoneal dose; inactive (<10% antagonism) at 30 mgjkg is represented as I-30.; format: functional, organism-based
Method in brief: (§4)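 Swiss Webster male albino mice, nonfasted, 18–24 g, 10 per dose and in saline control. Compound given ip 30 min before TBZ 32 mg/kg ip. Motor activity and ptosis scored. Response corrected by Abbott's formula when control response was 90% or less. Doses expressed as free base.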

Mus musculus [11] = experiment: as §3; format: functional, organism-based; method in brief: as §4; remark: listed apart in the source
[12] = target: Norepinephrine transporter (Rattus norvegicus, UniProt Q9WTR4); experiment: Inhibition of uptake of tritiated norepinephrine (NE) in rat synaptosomes; format: subcellular, Brain
Sequence of Norepinephrine transporter (Q9WTR4 whole entry): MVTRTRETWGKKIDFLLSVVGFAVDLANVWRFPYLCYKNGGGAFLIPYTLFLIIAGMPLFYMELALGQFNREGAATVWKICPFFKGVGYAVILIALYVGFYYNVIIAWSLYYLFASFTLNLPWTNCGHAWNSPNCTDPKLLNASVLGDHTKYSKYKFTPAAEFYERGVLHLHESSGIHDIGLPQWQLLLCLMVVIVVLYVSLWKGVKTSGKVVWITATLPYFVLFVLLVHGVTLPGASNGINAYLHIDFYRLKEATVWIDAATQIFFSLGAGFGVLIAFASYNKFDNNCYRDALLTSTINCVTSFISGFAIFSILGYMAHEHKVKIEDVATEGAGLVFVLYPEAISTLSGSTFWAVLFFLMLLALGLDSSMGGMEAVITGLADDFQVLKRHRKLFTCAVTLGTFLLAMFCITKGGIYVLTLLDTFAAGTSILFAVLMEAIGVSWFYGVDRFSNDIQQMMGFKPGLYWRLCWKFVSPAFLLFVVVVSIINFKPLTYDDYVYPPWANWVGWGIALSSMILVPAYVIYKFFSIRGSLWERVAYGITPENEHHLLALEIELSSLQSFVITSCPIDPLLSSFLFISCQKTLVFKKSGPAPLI

[13] = target: T1, Adrenergic receptor alpha-2 (Rattus norvegicus, UniProt P22086+P19328+P22909); experiment: Binding affinity towards alpha-2 adrenergic receptor; format: protein assay
T1 sequence (P22086 whole entry): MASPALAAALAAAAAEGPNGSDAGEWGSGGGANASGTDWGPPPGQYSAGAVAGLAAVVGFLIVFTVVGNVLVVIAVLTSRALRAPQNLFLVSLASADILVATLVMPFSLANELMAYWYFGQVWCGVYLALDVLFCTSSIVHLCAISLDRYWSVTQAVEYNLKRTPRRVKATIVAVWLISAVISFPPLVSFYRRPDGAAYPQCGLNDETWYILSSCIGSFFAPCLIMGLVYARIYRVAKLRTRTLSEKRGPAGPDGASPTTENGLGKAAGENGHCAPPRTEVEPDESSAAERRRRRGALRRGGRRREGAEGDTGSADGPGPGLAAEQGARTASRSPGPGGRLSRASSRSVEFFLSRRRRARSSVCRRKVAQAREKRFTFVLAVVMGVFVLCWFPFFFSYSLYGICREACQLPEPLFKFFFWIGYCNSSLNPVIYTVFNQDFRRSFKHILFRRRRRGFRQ
T1 sequence (P19328 whole entry): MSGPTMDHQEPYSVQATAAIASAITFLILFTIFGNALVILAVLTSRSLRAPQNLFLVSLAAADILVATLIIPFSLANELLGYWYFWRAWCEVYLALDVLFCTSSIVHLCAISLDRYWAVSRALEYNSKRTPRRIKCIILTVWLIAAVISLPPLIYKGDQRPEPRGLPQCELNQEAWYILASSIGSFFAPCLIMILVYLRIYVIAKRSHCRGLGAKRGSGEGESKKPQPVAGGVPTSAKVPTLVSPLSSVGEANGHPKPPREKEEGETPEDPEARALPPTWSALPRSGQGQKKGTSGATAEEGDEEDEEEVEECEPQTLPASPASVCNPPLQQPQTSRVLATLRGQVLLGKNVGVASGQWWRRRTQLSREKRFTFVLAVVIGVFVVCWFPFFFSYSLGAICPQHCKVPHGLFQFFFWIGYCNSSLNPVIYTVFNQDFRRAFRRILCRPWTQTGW
T1 sequence (P22909 whole entry): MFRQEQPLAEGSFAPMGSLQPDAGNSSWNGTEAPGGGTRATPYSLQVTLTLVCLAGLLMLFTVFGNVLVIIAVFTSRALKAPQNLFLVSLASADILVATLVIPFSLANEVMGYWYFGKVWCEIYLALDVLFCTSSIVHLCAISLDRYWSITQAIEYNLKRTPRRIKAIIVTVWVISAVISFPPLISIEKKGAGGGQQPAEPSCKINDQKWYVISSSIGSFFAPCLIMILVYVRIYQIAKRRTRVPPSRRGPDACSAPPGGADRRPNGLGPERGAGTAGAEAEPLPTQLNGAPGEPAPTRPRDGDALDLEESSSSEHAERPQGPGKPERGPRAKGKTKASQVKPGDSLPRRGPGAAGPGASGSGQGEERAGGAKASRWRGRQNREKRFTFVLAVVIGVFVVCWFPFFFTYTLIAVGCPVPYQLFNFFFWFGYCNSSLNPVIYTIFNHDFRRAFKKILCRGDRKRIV

[14] = target: Serotonin 1 (5-HT1) receptor (Rattus norvegicus) (UniProt P28564+P30940+P19327+P28565); experiment: Binding affinity towards serotonin S1 receptor at 1.0 uM; format: protein assay; method in brief: as §1
D(2) dopamine receptor = D(2) dopamine receptor (Rattus norvegicus, UniProt P61169); experiment: Binding affinity towards Dopamine receptor D2
Sequence of D(2) dopamine receptor (P61169 whole entry): as the sequence (P61169 whole entry) above

[15] = target: T2, Adrenergic receptor alpha-1 (Rattus norvegicus, UniProt P15823+P23944+P43140); experiment: Binding affinity towards alpha-1 adrenergic receptor; format: protein assay
T2 sequence (P15823 whole entry): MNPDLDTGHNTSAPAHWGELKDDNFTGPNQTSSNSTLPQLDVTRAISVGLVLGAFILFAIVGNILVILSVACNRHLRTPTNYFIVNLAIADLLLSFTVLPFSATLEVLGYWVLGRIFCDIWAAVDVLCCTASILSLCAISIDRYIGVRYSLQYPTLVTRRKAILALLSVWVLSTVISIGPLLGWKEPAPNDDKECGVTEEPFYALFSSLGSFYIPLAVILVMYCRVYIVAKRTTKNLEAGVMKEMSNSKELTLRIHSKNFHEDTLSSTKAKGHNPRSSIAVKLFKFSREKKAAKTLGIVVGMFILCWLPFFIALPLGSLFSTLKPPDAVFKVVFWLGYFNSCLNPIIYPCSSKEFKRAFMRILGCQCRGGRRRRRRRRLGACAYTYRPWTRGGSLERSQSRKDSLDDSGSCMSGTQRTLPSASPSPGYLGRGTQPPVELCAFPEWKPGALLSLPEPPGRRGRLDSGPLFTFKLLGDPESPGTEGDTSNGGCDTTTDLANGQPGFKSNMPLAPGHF
T2 sequence (P23944 whole entry): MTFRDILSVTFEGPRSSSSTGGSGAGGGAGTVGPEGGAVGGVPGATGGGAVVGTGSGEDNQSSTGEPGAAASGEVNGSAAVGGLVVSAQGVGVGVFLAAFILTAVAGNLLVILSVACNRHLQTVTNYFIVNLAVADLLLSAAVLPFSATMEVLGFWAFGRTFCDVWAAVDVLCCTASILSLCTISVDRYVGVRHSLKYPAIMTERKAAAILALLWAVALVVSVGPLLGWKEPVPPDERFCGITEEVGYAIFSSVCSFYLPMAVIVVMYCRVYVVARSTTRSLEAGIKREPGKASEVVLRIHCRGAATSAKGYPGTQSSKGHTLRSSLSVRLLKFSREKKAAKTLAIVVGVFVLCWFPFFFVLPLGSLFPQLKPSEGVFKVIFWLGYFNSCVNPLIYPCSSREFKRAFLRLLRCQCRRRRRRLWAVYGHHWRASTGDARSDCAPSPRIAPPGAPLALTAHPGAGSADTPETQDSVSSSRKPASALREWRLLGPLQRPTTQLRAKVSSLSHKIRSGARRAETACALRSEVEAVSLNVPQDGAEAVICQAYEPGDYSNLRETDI
T2 sequence (P43140 whole entry): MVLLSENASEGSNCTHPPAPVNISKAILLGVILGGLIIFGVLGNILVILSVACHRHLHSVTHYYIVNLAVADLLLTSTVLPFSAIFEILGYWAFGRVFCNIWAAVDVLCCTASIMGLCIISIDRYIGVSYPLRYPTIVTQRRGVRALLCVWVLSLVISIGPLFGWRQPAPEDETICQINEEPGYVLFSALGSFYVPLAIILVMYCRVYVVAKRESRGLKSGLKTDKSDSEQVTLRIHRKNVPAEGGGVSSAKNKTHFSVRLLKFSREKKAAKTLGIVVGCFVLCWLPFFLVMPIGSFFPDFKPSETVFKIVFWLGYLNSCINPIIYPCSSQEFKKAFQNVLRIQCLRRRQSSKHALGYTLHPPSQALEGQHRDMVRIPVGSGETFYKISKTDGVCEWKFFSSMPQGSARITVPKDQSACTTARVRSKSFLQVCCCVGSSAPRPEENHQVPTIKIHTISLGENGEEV

[16] = target: Serotonin 1 (5-HT1) receptor (Rattus norvegicus, UniProt P28564+P30940+P19327+P28565); experiment: Binding affinity towards serotonin S1 receptor; format: protein assay; method in brief: as §1

Sequence of D(1A) dopamine receptor (Rattus norvegicus) (P18901 whole entry): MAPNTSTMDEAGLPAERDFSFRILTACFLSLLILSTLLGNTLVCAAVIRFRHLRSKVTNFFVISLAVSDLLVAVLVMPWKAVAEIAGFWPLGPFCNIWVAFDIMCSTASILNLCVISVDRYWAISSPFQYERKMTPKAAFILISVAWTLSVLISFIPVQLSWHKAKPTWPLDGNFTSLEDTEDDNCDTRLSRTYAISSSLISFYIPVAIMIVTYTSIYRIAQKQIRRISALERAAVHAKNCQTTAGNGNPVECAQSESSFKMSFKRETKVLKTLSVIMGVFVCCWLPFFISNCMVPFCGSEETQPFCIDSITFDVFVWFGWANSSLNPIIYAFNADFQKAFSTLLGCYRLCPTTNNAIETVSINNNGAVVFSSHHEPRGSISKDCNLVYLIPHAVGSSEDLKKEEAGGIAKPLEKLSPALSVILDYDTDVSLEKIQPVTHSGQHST

Row | SMILES | inhibition [3] [%] | behavior (Mus musculus [4]) | inhibition in vivo at 0.1 mg/kg (Rattus norvegicus [5]) [%] | ED50 (Mus musculus [6]; Mus musculus, read-out: ED50) [mg/kg] | inhibition in vivo at 0.1 mg/kg (Rattus norvegicus [7]) [%] | ED50 (Mus musculus [8]; Mus musculus, read-out: ED50) [mg/kg] | Ki [13] [nM] | further results
1 | CSc1ccc([C@@H]2CN3CCC[C@@H]3c3ccccc32)cc1 (stereo in doubt; 48b) | 4 | – | – | – | – | – | – | inhibition (Rattus norvegicus [1]): 10%; inhibition [2]: 24%
2 | Br.Cn1ccc2c1[C@H](c1ccccc1)CN1CCC[C@@H]21 | – | Weak | 8 | > 30 | 6 | > 30 | – | –
3 | c1ccc([C@@H]2CN3CC[C@H]3c3ccccc32)cc1 | – | – | – | – | – | – | – | Ki [9]: 1620 nM; ED50 (Mus musculus [10]): inactive; ED50 (Mus musculus [11]): inactive; Ki [12]: 866 nM
4 | CN(C)CCCN1c2ccccc2CCc2ccccc21 [IMIPRAMINE] | 63 | – | – | 0.78 | – | – | 4900 | inhibition [14]: 15%
5 | c1ccc([C@@H]2CN3CCC[C@@H]3c3ccccc32)cc1 (stereo in doubt; 7b) | – | – | – | – | – | – | 750 | Ki (D(2) dopamine receptor): 875 nM; Ki [15]: 172 nM; ED50 (Mus musculus [6]): 0.07 mg/kg; Ki [16]: > 10000 nM; ED50 (Mus musculus [8]): 0.34 mg/kg
6 | c1ccc(CCN2CCCC2c2ccccc2)cc1 (configuration not stated) | – | Weak | 38 | ~10 | 4 | ~10 | – | –

From ChEMBL document CHEMBL1123812, “Pyrroloisoquinoline antidepressants. 2. In-depth exploration of structure-activity relationships” (J Med Chem, 1987)
